In PubChem BioAssay AID504823 (Southern Research Specialized Biocontainment Screening …, 2011):

System: HEp-2 RSV Long CPE inhibition, luminescence viability
Test: inhibition of RSV cytopathic effect in HEp-2, dose response, cell-based, RSV Long, synthesized compounds, set 9 (AID 504823)
Method in brief: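 Material – RSV Long-infected HEp-2 cells · Probe or stimulus – RSV Long, MOI 0.45 · Compound dosing – 0.5% DMSO final · Times – 6 days, 37 °C · Measured by – luminescent CPE readout · Evaluation – % CPE inhibition scaled to cell-only and virus-only wells, IC50 by 4-parameter fit · Benchmarks – cell-only and virus control wells · Repeats – triplicate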

Row | SMILES | IC50
1 | COCCCNC(=O)c1ccc(Cn2c(=O)c3ccccc3n(Cc3ccc(Br)cc3)c2=O)cc1 | < 1200 nM
2 | COCCCNC(=O)c1ccc(Cn2c(=O)c3ccccc3n(Cc3ccc4nonc4c3)c2=O)cc1 | 5600 nM
3 | COCCCNC(=O)c1ccc(Cn2c(=O)c3ccccc3n(Cc3ccc(C(F)(F)F)cc3)c2=O)cc1 | < 1200 nM
4 | COCCCNC(=O)c1ccc(Cn2c(=O)c3ccccc3n(Cc3ccc(OC)cc3)c2=O)cc1 | 2400 nM
5 | Cc1ccc(C)c(NC(=O)[C@@H]2CCCN2S(=O)(=O)c2cccc3cccnc23)c1 | 3200 nM
6 | COCCCNC(=O)c1ccc(Cn2c(=O)c3ccccc3n(Cc3ccc(C)c(C(F)(F)F)c3)c2=O)cc1 | < 1200 nM
7 | COCCCNC(=O)c1ccc(Cn2c(=O)c3ccccc3n(Cc3ccc([N+](=O)[O-])cc3)c2=O)cc1 | < 1200 nM
8 | COc1ccccc1CNC(=O)C1CCN(S(=O)(=O)c2cccc3nonc23)CC1 | 2900 nM
9 | COCCCNC(=O)c1ccc(Cn2c(=O)c3ccccc3n(Cc3ccc(Cl)cc3)c2=O)cc1 | < 1200 nM
